Assay results: ChEMBL document CHEMBL3865800, “Design, synthesis and biological evaluation of 4-anilinoquinazoline derivatives as new c-myc G-quadruplex ligands” (Eur J Med Chem, 2016)
Calls of active or inactive are those of the source. No cut-off for these calls is given here.

Assays:
[1] = Cell cycle arrest in human HeLa cells assessed as accumulation at S phase at 2.5 uM after 48 hrs by propidium iodide based FACS analysis (reference value: 28.6 %); type: functional
[2] = Cell cycle arrest in human HeLa cells assessed as accumulation at S phase at 1.25 uM after 48 hrs by propidium iodide based FACS analysis (reference value: 28.6 %); type: functional
[3] = Cell cycle arrest in human HeLa cells assessed as accumulation at S phase after 48 hrs by propidium iodide based FACS analysis (reference value: 23.1 %); type: functional
[4] = Cell cycle arrest in human HeLa cells assessed as accumulation at G0/G1 phase after 24 hrs by propidium iodide based FACS analysis (reference value: 30.8 %); type: functional
[5] = Cell cycle arrest in human HeLa cells assessed as accumulation at S phase at 5 uM after 48 hrs by propidium iodide based FACS analysis (reference value: 28.6 %); type: functional
[6] = Cell cycle arrest in human HeLa cells assessed as accumulation at G2/M phase after 48 hrs by propidium iodide based FACS analysis (reference value: 46.1 %); type: functional
HeLa [7] = assay: Binding affinity to c-myc G-quadruplex DNA in human HeLa cells assessed as reduction in c-myc gene expression at 1.25 to 10 uM after 6 hrs by Western blot analysis; type: cell-based
In short: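 HeLa treated 6 h at 0–10 μM; lysates BCA-quantified, 20 μg protein on 12% SDS–PAGE, transferred to nitrocellulose, blocked in 5% BSA/TBS-Tween; probed with anti-c-myc and anti-GAPDH (loading control), HRP secondary, chemiluminescent detection.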

[8] = Cytotoxicity against human A549 cells assessed as reduction in cell viability after 48 hrs by MTT assay; type: functional, cell-based; conditions: A549, 48 h
[9] = Cell cycle arrest in human HeLa cells assessed as accumulation at G0/G1 phase after 48 hrs by propidium iodide based FACS analysis (reference value: 30.8 %); type: functional
[10] = Cell cycle arrest in human HeLa cells assessed as accumulation at G2/M phase at 2.5 uM after 48 hrs by propidium iodide based FACS analysis (reference value: 33.7 %); type: functional
[11] = Binding affinity to biotinylated 5'-Pu22-3'-labelled c-myc G-quadruplex DNA (unknown origin) after 240 secs by SPR assay
In short: (§1)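 SPR: biotinylated Pu22 and biotinylated duplex folded in 50 mM Tris-HCl pH 7.4, 150 mM KCl, 0.005% Tween20, captured (~1000 RU) on separate flow cells with a blank reference; ligand 0.0625–10 μM in running buffer, 240 s association then 240 s dissociation at 25 °C; equilibrium KD derived.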

[12] = Binding affinity to 5'-Pu22-3' c-myc G-quadruplex DNA (unknown origin) assessed as induction of parallel c-myc G-quadruplex conformation at 2 equiv after 6 hrs in absence of KCl by CD-spectroscopic analysis
In short: (§2)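 Pu22 at 3 μM final in 10 mM Tris-HCl buffer with ligand at 2 equiv, with 100 mM KCl or without KCl; heated 95 °C 5 min, slowly cooled, held ≥6 h; CD spectra 230–330 nm, 1 mm quartz cell, 1 nm bandwidth and step, 0.5 s/point, average of two scans.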

[13] = Binding affinity to 5'-FPu22T-3'-labelled c-myc G-quadruplex DNA (unknown origin) assessed as change in melting temperature at 2 uM in presence ds26 DNA of by FRET assay
In short: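 FRET melting of 0.4 μM labelled FPu22T with ligand 2.0 μM, alone or with 10-fold (4 μM), 50-fold (20 μM) or 100-fold (40 μM) excess unlabelled duplex ds26 as competitor; Tris-HCl 10 mM pH 7.4 with 10 or 60 mM KCl; ex 470/em 530 nm read every 1 °C from 37–99 °C, 30 s hold; ΔTm = Tm(DNA+ligand) − Tm(DNA).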

[14] = Cell cycle arrest in human HeLa cells assessed as accumulation at G2/M phase after 24 hrs by propidium iodide based FACS analysis (reference value: 46.1 %); type: functional
[15] = Cytotoxicity against human Raji cells assessed as reduction in cell viability after 48 hrs by MTT assay; type: functional, cell-based
[16] = Cell cycle arrest in human HeLa cells assessed as accumulation at G2/M phase at 5 uM after 48 hrs by propidium iodide based FACS analysis (reference value: 33.7 %); type: functional
HeLa [17] = assay: Cytotoxicity against human HeLa cells assessed as cell growth inhibition at 1.25 to 10 uM after 80 hrs by RTCA assay; type: functional, cell-based
[18] = Cytotoxicity against human CA46 cells assessed as reduction in cell viability after 48 hrs by MTT assay; type: functional, cell-based; conditions: CA46, 48 h
[19] = Binding affinity to F10T duplex DNA (unknown origin) assessed as change in melting temperature by FRET assay
In short: (§3)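 Fluorescence melting on real-time PCR instrument; 0.4 μM labelled oligonucleotide (FPu22T or duplex-forming F10T), ligand 2.0 μM, in 10 mM Tris-HCl pH 7.4 with 10 or 60 mM KCl; ex 470/em 530 nm at 1 °C steps over 37–99 °C, 30 s equilibration each; ΔTm = Tm(DNA+ligand) − Tm(DNA).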

[20] = Cell cycle arrest in human HeLa cells assessed as accumulation at G2/M phase at 1.25 uM after 48 hrs by propidium iodide based FACS analysis (reference value: 33.7 %); type: functional
[21] = Cell cycle arrest in human HeLa cells assessed as accumulation at G0/G1 phase after 12 hrs by propidium iodide based FACS analysis (reference value: 30.8 %); type: functional
[22] = Binding affinity to biotinylated double stranded DNA (unknown origin) after 240 secs by SPR assay; in short: as §1
[23] = Binding affinity to 5'-Pu22-3' c-myc G-quadruplex DNA (unknown origin) assessed as maintainance of parallel c-myc G-quadruplex conformation at 2 equiv after 6 hrs in presence of KCl by CD-spectroscopic analysis; in short: as §2
[24] = Cytotoxicity against mouse primary mesangial cells assessed as reduction in cell viability after 48 hrs by MTT assay; type: toxicity
HeLa [25] = assay: Binding affinity to c-myc G-quadruplex DNA in human HeLa cells assessed as inhibition of c-myc transcription after 3 hrs by RT-PCR analysis; type: cell-based
In short: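 HeLa (2×10^5/well) treated 3 h with 1.25–10 μM or DMSO; total RNA oligo-dT primed, M-MLV reverse transcribed (70 °C 10 min; 42 °C 1 h; 70 °C 15 min); c-myc and β-actin (internal control) amplified by real-time PCR, products run on 1.5% agarose.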

[26] = Cell cycle arrest in human HeLa cells assessed as accumulation at S phase after 12 hrs by propidium iodide based FACS analysis (reference value: 23.1 %); type: functional
[27] = Cell cycle arrest in human HeLa cells assessed as accumulation at S phase after 24 hrs by propidium iodide based FACS analysis (reference value: 23.1 %); type: functional
[28] = Selectivity ratio of Kd for double stranded DNA (unknown origin) to Kd for biotinylated 5'-Pu22-3'-labelled c-myc G-quadruplex DNA
[29] = Cell cycle arrest in human HeLa cells assessed as accumulation at G0/G1 phase at 5 uM after 48 hrs by propidium iodide based FACS analysis (reference value: 35.9 %); type: functional
[30] = Cell cycle arrest in human HeLa cells assessed as accumulation at G2/M phase after 12 hrs by propidium iodide based FACS analysis (reference value: 46.1 %); type: functional
[31] = Cell cycle arrest in human HeLa cells assessed as accumulation at G0/G1 phase at 1.25 uM after 48 hrs by propidium iodide based FACS analysis (reference value: 35.9 %); type: functional
[32] = Cell cycle arrest in human HeLa cells assessed as accumulation at G0/G1 phase at 2.5 uM after 48 hrs by propidium iodide based FACS analysis (reference value: 35.9 %); type: functional
[33] = Binding affinity to 5'-FPu22T-3'-labelled c-myc G-quadruplex DNA (unknown origin) assessed as change in melting temperature by FRET assay; in short: as §3
Mus musculus = organism: Mus musculus; assay: Cytotoxicity against mouse primary mesangial cells assessed as cell growth inhibition at 1.25 to 10 uM after 80 hrs by RTCA assay; type: toxicity, cell-based
[34] = Cytotoxicity against human HeLa cells assessed as reduction in cell viability after 48 hrs by MTT assay; type: functional, cell-based
[35] = Drug uptake in human HeLa cells at 10 uM after 48 hrs

## CCN(CC)CCC(=O)Nc1ccc(Nc2nc(-c3ccccc3NC(=O)CCN(CC)CC)nc3ccccc23)cc1
[1]
  Activity: 30.2%
[2]
  Activity: 26.4%
[3]
  Activity: 16.8%
[4]
  Activity: 43.5%
[5]
  Activity: 29%
[6]
  Activity: 22.1%
HeLa [7]
  inhibition: Active
[8]
  IC50: 5.9 µM
[9]
  Activity: 61.1%
[10]
  Activity: 18.4%
[11]
  Kd: 210 nM
[12]
  Activity: Active
[13]
  Activity: Active
[14]
  Activity: 38.1%
[15]
  IC50: 3.1 µM
[16]
  Activity: 12.7%
HeLa [17]
  growth inhibition (GI): Active
[18]
  IC50: 6.5 µM
[19]
  ΔTm: 0.8 °C
[20]
  Activity: 22.2%
[21]
  Activity: 41.8%
[22]
  Kd: > 10 µM
[23]
  Activity: Active
[24]
  IC50 at 48 h: 13.1 µM
HeLa [25]
  inhibition: Dose-dependent effect
[26]
  Activity: 19.4%
[27]
  Activity: 18.4%
[28]
  Selectivity ratio: > 47.6
[29]
  Activity: 54.8%
[30]
  Activity: 38.8%
[31]
  Activity: 48.4%
[32]
  Activity: 48.9%
[33]
  ΔTm: 19.6 °C
Mus musculus
  Activity: Non-Toxic
[34]
  IC50: 4.4 µM
[35]
  Drug uptake: Active
